2 molecules from ChEMBL document CHEMBL1156735, “Might adrenergic alpha2C-agonists/alpha2A-antagonists become novel therapeutic tools for pain treatment with morphine?” (J Med Chem, 2009) can be followed below.

Molecules are shown by their SMILES.

Test [1] addresses T1, Alpha-2C adrenergic receptor (Homo sapiens) (UniProt P18825).
T1 sequence (whole entry): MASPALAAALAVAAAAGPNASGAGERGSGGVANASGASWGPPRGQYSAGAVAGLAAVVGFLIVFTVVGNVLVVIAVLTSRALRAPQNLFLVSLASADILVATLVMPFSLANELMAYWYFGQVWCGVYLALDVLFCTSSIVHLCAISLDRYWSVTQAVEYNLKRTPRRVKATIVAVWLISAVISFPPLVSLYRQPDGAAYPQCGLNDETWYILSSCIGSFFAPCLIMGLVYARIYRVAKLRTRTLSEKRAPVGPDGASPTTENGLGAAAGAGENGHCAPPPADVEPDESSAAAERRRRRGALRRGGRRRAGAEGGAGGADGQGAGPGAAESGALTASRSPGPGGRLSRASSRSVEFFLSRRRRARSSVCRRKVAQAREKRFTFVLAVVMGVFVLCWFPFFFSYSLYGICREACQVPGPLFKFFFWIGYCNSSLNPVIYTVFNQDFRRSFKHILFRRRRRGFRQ
Briefly: Intrinsic activity at human Alpha-2C adrenoceptor expressed in CHO cells assessed as extracellular acidification by cytosensor microphysiometry relative to noradrenaline. The test is classed as cell-based. The procedure, abridged: (§1)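 Cytosensor microphysiometry on the same CHO cell lines expressing individual human α2-AR subtypes. pEC50, pKb and intrinsic activity were derived, with ia expressed as a fraction of full agonist (-)-noradrenaline (taken as 1). ia <0.3 was scored not active. Values are mean ± SEM of three to six separate experiments.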

For test [2], the target named is T2, Alpha-2B adrenergic receptor (Homo sapiens) (UniProt P18089).
T2 sequence (whole entry): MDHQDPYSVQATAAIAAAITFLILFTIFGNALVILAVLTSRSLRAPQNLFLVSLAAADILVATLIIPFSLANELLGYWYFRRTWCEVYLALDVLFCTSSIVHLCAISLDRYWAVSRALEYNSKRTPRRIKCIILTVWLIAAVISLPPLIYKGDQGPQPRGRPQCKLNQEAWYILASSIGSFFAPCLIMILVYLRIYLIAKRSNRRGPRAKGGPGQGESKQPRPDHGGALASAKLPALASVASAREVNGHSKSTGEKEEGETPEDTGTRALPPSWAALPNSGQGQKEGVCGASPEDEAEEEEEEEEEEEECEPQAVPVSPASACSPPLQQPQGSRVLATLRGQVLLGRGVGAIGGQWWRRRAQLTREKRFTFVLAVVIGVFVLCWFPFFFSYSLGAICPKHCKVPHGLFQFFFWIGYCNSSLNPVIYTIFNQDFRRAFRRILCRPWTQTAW
Put plainly: Intrinsic activity at human alpha2B adrenoceptor expressed in CHO cells assessed as extracellular acidification by cytosensor microphysiometry relative to noradrenaline. The test is classed as cell-based. The procedure, abridged: as §1

The target of test [3] is T3, Alpha-2A adrenergic receptor (Homo sapiens) (UniProt P08913).
T3 sequence (whole entry): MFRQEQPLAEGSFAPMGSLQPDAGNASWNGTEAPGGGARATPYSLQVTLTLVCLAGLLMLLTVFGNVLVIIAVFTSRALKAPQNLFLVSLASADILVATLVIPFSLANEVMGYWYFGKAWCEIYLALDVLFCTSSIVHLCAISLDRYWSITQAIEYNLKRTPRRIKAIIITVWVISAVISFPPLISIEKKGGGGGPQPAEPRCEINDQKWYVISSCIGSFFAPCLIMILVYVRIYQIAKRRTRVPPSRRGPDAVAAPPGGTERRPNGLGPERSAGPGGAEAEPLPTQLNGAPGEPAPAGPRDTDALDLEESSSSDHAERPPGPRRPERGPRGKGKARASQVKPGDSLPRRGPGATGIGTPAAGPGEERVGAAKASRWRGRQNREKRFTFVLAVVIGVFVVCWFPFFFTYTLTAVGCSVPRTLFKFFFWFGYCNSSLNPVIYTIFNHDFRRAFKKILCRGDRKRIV
Put plainly: Antagonist activity at human alpha2A adrenoceptor expressed in CHO cells assessed as extracellular acidification by cytosensor microphysiometry. Format: functional, cell-based. The procedure, abridged: as §1

Test [4] addresses T4, Alpha-2C adrenergic receptor (Homo sapiens, UniProt P18825).
T4 sequence (P18825 whole entry): T1 sequence (whole entry)
Put plainly: Agonist activity at human Alpha-2C adrenoceptor expressed in CHO cells assessed as extracellular acidification by cytosensor microphysiometry. The test is classed as functional, cell-based. The procedure, abridged:
as §1

The target in test [5] is T5, Alpha-2B adrenergic receptor (Homo sapiens, UniProt P18089).
T5 sequence (P18089 whole entry): T2 sequence (whole entry)
Briefly: Agonist activity at human alpha2B adrenoceptor expressed in CHO cells assessed as extracellular acidification by cytosensor microphysiometry. The test is classed as functional, cell-based. A digest of the protocol: as §1

For test [6], the target named is T4, Alpha-2C adrenergic receptor. Put plainly: Displacement of [3H]RX821002 from human Alpha-2C adrenoceptor expressed in CHO cell membrane after 30 mins by liquid scintillation counting. The test is classed as cell membranes. The procedure, abridged: (§2)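 Competition binding against [3H]RX 821002 on membrane preparations from CHO cells, each line expressing one human α2-AR subtype (α2A, α2B or α2C); affinities reported as pKi.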

Test [7] addresses T5, Alpha-2B adrenergic receptor. Put plainly: Displacement of [3H]RX821002 from human alpha2B adrenoceptor expressed in CHO cell membrane after 30 mins by liquid scintillation counting. Format: cell membranes. A digest of the protocol:
as §2

For test [8], the target named is T6, Alpha-2A adrenergic receptor (Homo sapiens, UniProt P08913).
T6 sequence (P08913 whole entry): T3 sequence (whole entry)
Briefly: Displacement of [3H]RX821002 from human alpha2A adrenoceptor expressed in CHO cell membrane after 30 mins by liquid scintillation counting. Format: cell membranes. The procedure, abridged: as §2

Take `c1ccc(C2CC2)c(OCC2=NCCN2)c1` [CIRAZOLINE]: the values for the Intrinsic activity in test [1] and in test [2] were 0.8 and 1, respectively. The pKb in test [3] turned out to be 6.4. Further, the concentration giving a half-maximal response (EC50) in test [4] was 398 nM; in test [5], 1000 nM. Further, the Ki in test [6] is 550 nM; in test [7] it was 525 nM; in test [8] it was 58.9 nM.

Take `NC[C@H](O)c1ccc(O)c(O)c1`: the Intrinsic activity in test [1] and in test [2] was 1 throughout.
